Statin myotox sup = protects C2C12 myotubes from simvastatin toxicity | ATP luminescence, 48 h; scaled: DMSO 0, geranylgeraniol control 100 | rescue of ATP level, % at 7.49 µM | actives 0.78% (n = 330,000) | AID 602340;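 active = mean ATP rescue above about 67%, or every replicate alone reaching that limit, limit read from the data, passing the limit was not always enough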;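 also: myotubes were challenged with 10 µM simvastatin during compound exposure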
PGC1a acetyl inh = modulators of PGC1a acetylation; U2OS PGC1a acetylation, AlphaScreen anti-acetyl-lysine; with virally co-expressed GCN5 acetyltransferase; actives 0.17% (n = 350,000); inhibition, % at 15.6 µM;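 active = every replicate shows inhibition of at least 40%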;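 also: 0% = neutral control wells and 100% = positive control wells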
DENV2 CPE = DENV2-induced cell death inhibition; DENV2-infected cells, cytopathic effect rescue, plate reader; CPE inhibition, % at 9.99 µM; actives 1.7% (n = 350,000); in the data active = CPE inhibition above about 20%, passing the limit was not always enough; tested in BHK-21 cells;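 also: 0% = median of neutral control wells and 100% = median of positive control wells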
S100A4 MyoIIA = inhibitors of human S100A4 binding to myosin IIA peptide | S100A4/TAMRA-MyoIIA peptide fluorescence polarization | inhibition, % at 10.7 µM | actives 0.14% (n = 360,000) | AID 652163;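 active = mean inhibition of at least 70% across replicates, with every replicate also reaching that level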
Target sequence (P26447 whole entry, looked up): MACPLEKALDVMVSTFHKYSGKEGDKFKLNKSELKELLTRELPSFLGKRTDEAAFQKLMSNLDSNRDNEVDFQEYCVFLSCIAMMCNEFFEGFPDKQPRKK
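Compound dosing: one dose per compound; test system: human S100A4 monomer with TAMRA-labelled myosin IIA peptide; probe or stimulus: TAMRA-labelled myosin IIA heavy-chain peptide probe, 5 nM; medium: HEPES buffer with Ca2+, pH 7.2; schedule: 5 min incubation before reading; benchmarks: neutral control DMSO, positive control TFP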
SIRT5 inh = inhibitors of human sirtuin-5 desuccinylase; Q9NXA8; Purified SirT5, succinyl-peptide AMC, trypsin-coupled fluorescence; inhibition, % at 15 µM; actives 1.1% (n = 330,000); in the data active = inhibition above about 15%
Target sequence (Q9NXA8 whole entry, looked up): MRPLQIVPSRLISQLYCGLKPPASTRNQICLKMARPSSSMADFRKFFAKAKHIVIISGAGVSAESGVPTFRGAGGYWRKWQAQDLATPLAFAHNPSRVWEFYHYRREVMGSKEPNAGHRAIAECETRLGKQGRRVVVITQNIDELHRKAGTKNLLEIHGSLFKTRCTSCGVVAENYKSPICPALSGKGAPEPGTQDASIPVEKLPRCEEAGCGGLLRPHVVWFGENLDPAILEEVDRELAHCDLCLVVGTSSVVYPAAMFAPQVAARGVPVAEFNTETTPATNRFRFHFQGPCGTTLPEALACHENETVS
The depositor's hits bear a star. An excerpt weighted towards active compounds, which were near 2.9% of everything screened.

Cc1ccc(S(=O)(=O)N(C)C[C@@H]2Oc3ccc(NC(=O)Cn4cnnn4)cc3CC(=O)N([C@H](C)CO)C[C@@H]2C)cc1 was read as Statin myotox sup -45.9, PGC1a acetyl inh -5.4, DENV2 CPE 30.8*, S100A4 MyoIIA -6.8 and SIRT5 inh -5.2.
`CC(=O)N1[C@H](CO)[C@H](c2ccc(-c3ccc(F)cc3)cc2)[C@H]1CNC(=O)C1CC1` gave Statin myotox sup 2.2, PGC1a acetyl inh 8.8 and DENV2 CPE 2.9.
O=C(c1ccc2c(c1)OCO2)N1CCC(Cc2ccccc2)CC1 was read as DENV2 CPE 25.0*, S100A4 MyoIIA -0.6 and SIRT5 inh -5.6.
For CCCC(=O)Nc1ccc2c(c1)C(=O)N(C)[C@@H]1CC[C@H](CC(=O)NCCc3ccccc3)O[C@H]1CO2 the results were Statin myotox sup -14.0, PGC1a acetyl inh 0.6, DENV2 CPE inconclusive, S100A4 MyoIIA 7.9 and SIRT5 inh -4.5.
Screening C[C@@H]1CN([C@H](C)CO)C(=O)c2cc(N(C)C)ccc2O[C@@H](C)CCCCO[C@H]1CN(C)S(=O)(=O)c1ccc(Cl)cc1 returned Statin myotox sup 38.1 and PGC1a acetyl inh -11.0.
Screening CCCC#Cc1cnc2c(c1)C(=O)N([C@@H](C)CO)C[C@H](C)[C@H](CN(C)C(=O)c1ccc3c(c1)OCO3)O2 returned Statin myotox sup 9.2, PGC1a acetyl inh 2.9, DENV2 CPE -3.2, S100A4 MyoIIA 9.2 and SIRT5 inh 2.3.
Screening C[C@H]1CN([C@@H](C)CO)C(=O)c2cc(/C=C/c3ccccc3)cnc2O[C@@H]1CN(C)Cc1cncnc1 returned Statin myotox sup -34.3, PGC1a acetyl inh -0.5, DENV2 CPE -0.5, S100A4 MyoIIA 2.8 and SIRT5 inh -9.8.
For O=C1c2ccccc2S(=O)(=O)c2cc(C(=O)N3CCN(c4ccc(Cl)cn4)CC3)ccc21 the results were Statin myotox sup 9.9, DENV2 CPE 42.4*, S100A4 MyoIIA -1.0 and SIRT5 inh -0.9.
CN1CC(=O)N2[C@H]3c4ccccc4OC[C@@H]3[C@H](c3ccccc3)[C@]2(C)C1=O was read as Statin myotox sup 13.1, DENV2 CPE 10.1, S100A4 MyoIIA -5.1 and SIRT5 inh -4.3.
CC(C)(C)Cc1c(-c2cccc(Cl)c2)nc2ccc(Br)cn12 was read as Statin myotox sup 12.8, PGC1a acetyl inh 8.2, DENV2 CPE 9.2, S100A4 MyoIIA -14.2 and SIRT5 inh 2.5.
O=C(Nc1ccc(C(O)c2ccccc2)cc1)[C@@H]1O[C@H](CO)[C@H](O)[C@H](O)[C@H]1O (stereo partly specified) was read as Statin myotox sup 1.3, PGC1a acetyl inh -7.7, DENV2 CPE 7.5 and S100A4 MyoIIA -1.2.
`C[C@@H]1CCCCO[C@@H](CN(C)Cc2ccc(C(=O)O)cc2)[C@H](C)CN([C@H](C)CO)C(=O)c2cc(NC(=O)CCCN(C)C)ccc2O1` gave PGC1a acetyl inh 4.0, DENV2 CPE -4.7, S100A4 MyoIIA 130.5* and SIRT5 inh -5.5.
Screening CN(C)CC(=O)Nc1ccc2c(c1)[C@H]1C[C@@H](CC(=O)NCc3ccccc3)O[C@H](CO)[C@H]1O2 returned Statin myotox sup 0.1, PGC1a acetyl inh -4.2, DENV2 CPE 21.5*, S100A4 MyoIIA 1.2 and SIRT5 inh 8.8.
`CSc1nc2nc3c(c(=O)n2[nH]1)CCCC3` gave Statin myotox sup 119.4* and PGC1a acetyl inh -6.1.
O=C(c1ccccc1)N1C[C@H]2[C@@H](c3ccccc31)[C@H](CO)N2C(=O)c1ccccn1 was read as Statin myotox sup -10.2, PGC1a acetyl inh -4.6, DENV2 CPE 25.2*, S100A4 MyoIIA 8.3 and SIRT5 inh 0.6.
Screening COCC(=O)N(C)C[C@@H]1Oc2cc(-c3ccc(C)cc3)ccc2S(=O)(=O)N([C@@H](C)CO)C[C@H]1C returned Statin myotox sup 5.9, PGC1a acetyl inh 23.5, DENV2 CPE -0.9, S100A4 MyoIIA 0.5 and SIRT5 inh -4.6.
C[C@@H]1CN([C@H](C)CO)S(=O)(=O)c2ccc(-c3ccccc3)cc2O[C@@H]1CN(C)Cc1cncnc1 was read as Statin myotox sup -29.7, PGC1a acetyl inh -18.7, DENV2 CPE 10.9, S100A4 MyoIIA -2.9 and SIRT5 inh 3.0.
`COc1cccc(S(=O)(=O)N[C@H]2C=C[C@H](CC(=O)NCc3ccncc3)O[C@@H]2CO)c1` gave Statin myotox sup 2.2, PGC1a acetyl inh -1.5, DENV2 CPE -3.0, S100A4 MyoIIA -2.0 and SIRT5 inh 0.8.
Screening CCCC(=O)N1C[C@H]2[C@@H](c3ccccc31)[C@H](CO)N2C(=O)CC1CC1 returned Statin myotox sup -23.4, PGC1a acetyl inh -5.4, DENV2 CPE 4.0 and SIRT5 inh -3.0.
COc1cccc(CN2CCC(CO)(CC3CCCCO3)CC2)c1 (stereo unspecified) was read as Statin myotox sup 8.8, PGC1a acetyl inh 99.9*, DENV2 CPE -3.6, S100A4 MyoIIA 4.2 and SIRT5 inh 0.8.
For CCS(=O)(=O)Nc1ccc2c(c1)C(=O)N(C)C[C@@H](OC)[C@H](C)CN(Cc1nccs1)[C@H](C)CO2 the results were Statin myotox sup 17.9, PGC1a acetyl inh 2.8, DENV2 CPE -7.2, S100A4 MyoIIA -3.3 and SIRT5 inh -1.7.
For C[C@H](CO)N1C[C@H](C)[C@@H](CN(C)CC2CCCCC2)OCCCC[C@H](C)Oc2ccc(NC(=O)CCC(F)(F)F)cc2C1=O the results were PGC1a acetyl inh 5.1 and DENV2 CPE 1.5.
For CCC(=O)N1CC2(C1)[C@H](c1ccccc1)[C@H](CO)N2CC1CCOCC1 the results were PGC1a acetyl inh 6.4, DENV2 CPE 70.4*, S100A4 MyoIIA 16.7 and SIRT5 inh -0.1.
C[C@@H]1CN([C@@H](C)CO)C(=O)c2cc(-c3ccccc3)cnc2O[C@@H]1CN(C)C(=O)c1cccnc1 was read as Statin myotox sup -3.3, PGC1a acetyl inh 3.6, DENV2 CPE -8.7, S100A4 MyoIIA 1.3 and SIRT5 inh -1.3.
For COc1cccc(NC(=O)N2C[C@H](O)COC[C@H]3O[C@H](CC(=O)NCc4ccccc4F)CC[C@@H]32)c1 the results were Statin myotox sup -0.5, PGC1a acetyl inh 2.2, DENV2 CPE -4.7, S100A4 MyoIIA -4.4 and SIRT5 inh 3.0.
For Cc1noc(C)c1NC(=O)Nc1ccc2c(c1)CC(=O)N([C@H](C)CO)C[C@H](C)[C@@H](CN(C)C(=O)Nc1ccc(C(F)(F)F)cc1)O2 the results were Statin myotox sup 4.5, PGC1a acetyl inh 0.7, DENV2 CPE -4.4, S100A4 MyoIIA -5.7 and SIRT5 inh -1.4.
Screening COC(=O)[C@H]1[C@H](CO)[C@H]2Cn3c(ccc(-c4ccccc4)c3=O)[C@H]2N1CC1CCCCC1 returned Statin myotox sup 37.0, DENV2 CPE 45.4*, S100A4 MyoIIA -19.6 and SIRT5 inh 1.5.

From PubChem BioAssay
